# Results from different studies.
# Each line is one published result; the experiments were not run side by side.
# Target: Ephrin type-A receptor 3 (EPHA3, Homo sapiens, UniProt P29320)
# One construct used (P29320 21-983): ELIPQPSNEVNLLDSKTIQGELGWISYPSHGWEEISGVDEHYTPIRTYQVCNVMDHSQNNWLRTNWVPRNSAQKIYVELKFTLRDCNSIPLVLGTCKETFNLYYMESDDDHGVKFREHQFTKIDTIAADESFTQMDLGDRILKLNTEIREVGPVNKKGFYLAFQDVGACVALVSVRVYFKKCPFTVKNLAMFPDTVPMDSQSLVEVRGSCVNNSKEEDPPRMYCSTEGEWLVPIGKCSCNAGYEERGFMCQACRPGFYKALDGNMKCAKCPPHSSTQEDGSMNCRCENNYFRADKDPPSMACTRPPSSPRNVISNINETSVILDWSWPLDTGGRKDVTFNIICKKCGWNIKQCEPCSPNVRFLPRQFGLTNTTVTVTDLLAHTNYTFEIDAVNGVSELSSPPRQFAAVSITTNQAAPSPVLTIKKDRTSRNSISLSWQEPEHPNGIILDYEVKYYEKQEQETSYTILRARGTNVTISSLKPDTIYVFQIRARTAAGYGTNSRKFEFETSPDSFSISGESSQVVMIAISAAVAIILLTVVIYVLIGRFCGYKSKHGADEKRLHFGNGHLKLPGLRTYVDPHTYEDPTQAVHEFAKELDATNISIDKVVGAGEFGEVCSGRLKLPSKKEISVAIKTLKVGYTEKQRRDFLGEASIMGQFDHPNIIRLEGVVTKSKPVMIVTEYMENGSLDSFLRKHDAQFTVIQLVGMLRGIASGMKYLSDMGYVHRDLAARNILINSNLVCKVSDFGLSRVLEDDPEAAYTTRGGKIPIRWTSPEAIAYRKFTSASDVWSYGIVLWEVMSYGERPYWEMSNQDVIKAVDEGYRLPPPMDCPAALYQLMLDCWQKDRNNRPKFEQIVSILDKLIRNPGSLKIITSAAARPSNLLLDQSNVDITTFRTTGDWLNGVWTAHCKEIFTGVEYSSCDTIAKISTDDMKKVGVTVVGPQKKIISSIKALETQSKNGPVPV
SMILES,test,conditions,quantity,result
CN(c1nccc(-c2cnn3ncccc23)n1)C1CC1,binding,1 µM,remaining binding,100%
Nc1nc(Nc2ccc(S(N)(=O)=O)cc2)nn1C(=O)c1c(F)cccc1F,cell-free assay,0.5 µM,remaining signal,107%
CN(C)C1CCN(CC#Cc2nn(C3CCCC3)c3nc(NCc4ccccc4)ncc23)C1 (stereo not shown),"enzyme activity, inhibitor, FRET",1 µM,inhibition,-9%
CS(=O)(=O)CCNCc1ccc(-c2ccc3ncnc(Nc4ccc(OCc5cccc(F)c5)c(Cl)c4)c3c2)o1,cell-free assay,0.5 µM,remaining signal,98.2%
CNC(=O)Nc1ccc2c(c1)CC[C@@]21OC(=O)N(CC(=O)N(Cc2ccc(F)cc2)[C@@H](C)C(F)(F)F)C1=O,"cell-free assay, competition with immobilised ligand",1 µM,remaining binding,100%
Cc1ccc(C(=O)Nc2ccc(CN3CCN(C)CC3)c(C(F)(F)F)c2)cc1C#Cc1cnc2cccnn12,cell-free assay,23.5 nM,remaining signal,7.3%
Cc1ccc(Nc2nccc(N(C)c3ccc4c(C)n(C)nc4c3)n2)cc1S(N)(=O)=O,"enzyme activity, inhibitor",10 µM,inhibition,30%
CCOC(=O)c1cc2cc(-c3cc(C(=O)NCc4ccc(C(=O)O)cc4)nn3C)ccc2[nH]1,"cell-free assay, competition with immobilised ligand",0.1 µM,remaining binding,100%
CCCOc1ccc(OC)c(F)c1C(=O)c1ccc(C(=O)N[C@@H]2CNC[C@H]2NC(=O)c2ccc3[nH]ncc3c2)cc1,"enzyme activity, inhibitor",10 µM,remaining activity,61%
CCCCN(CCCC)C(=O)CN1C[C@@H](c2cc(OC)c3c(c2)OCO3)[C@H](C(=O)O)[C@H]1CC(C)(C)CCC,"cell-free assay, competition with immobilised ligand",1 µM,remaining binding,95.3%
CCCS(=O)(=O)Nc1ccc(F)c(C(=O)c2c[nH]c3ncc(-c4ccc(Cl)cc4)cc23)c1F,"enzyme activity, inhibitor",1 µM,inhibition,< 10%
O=C(O)[C@@H]1[C@@H](Cn2nnc3ccccc3c2=O)CC[C@H]1C(=O)c1ccc(OCCC2CCOCC2)cc1,"cell-free assay, competition with immobilised ligand",1 µM,remaining binding,100%
Cc1cc(NC(=O)c2cccc3cc(-c4cccc5[nH]nc(N)c45)ccc23)ccc1F,"enzyme activity, inhibitor",0.1 µM,activity vs control,103%
CCc1ccccc1C(=O)Nc1n[nH]c2c(C)c(F)c(C3C(C#N)=C(C)N(C)C(C)=C3C#N)cc12,"cell-free assay, competition with immobilised ligand",1 µM,remaining binding,100%
CC/C(=N\NC(=O)NCc1cccc(O)c1)c1ccc(O)c(C)c1O,"enzyme activity, inhibitor",0.1 µM,inhibition,0.6%
O=C1NC(=O)c2cc(Nc3ccc(F)cc3)c(Nc3ccc(F)cc3)cc21,cell-free assay,0.5 µM,remaining signal,96.6%
